Activity calls are given as the source filed them. The rule behind the calls is not given here. Where a SMILES comes first, the peptide text is derived from it. [ ]: non-standard residue; d: D form. The star is where a group is joined. Tyr(Nα,Nα-allyl2) = C=CCN(CC=C)[C@@H](Cc1ccc(O)cc1)C(=O)*; Aib = CC(C)(N)C(=O)O
What was measured:
[1] = molecular target: T1, Delta-type opioid receptor (Homo sapiens, UniProt P41143); assay: Antagonist activity at human cloned delta opioid receptor expressed in CHO cells assessed as inhibition of DPDPE-stimulated [35S]GTP-gamma-S binding in presence of 10 uM GDP; type: functional, cell-based
T1 sequence (P41143 whole entry): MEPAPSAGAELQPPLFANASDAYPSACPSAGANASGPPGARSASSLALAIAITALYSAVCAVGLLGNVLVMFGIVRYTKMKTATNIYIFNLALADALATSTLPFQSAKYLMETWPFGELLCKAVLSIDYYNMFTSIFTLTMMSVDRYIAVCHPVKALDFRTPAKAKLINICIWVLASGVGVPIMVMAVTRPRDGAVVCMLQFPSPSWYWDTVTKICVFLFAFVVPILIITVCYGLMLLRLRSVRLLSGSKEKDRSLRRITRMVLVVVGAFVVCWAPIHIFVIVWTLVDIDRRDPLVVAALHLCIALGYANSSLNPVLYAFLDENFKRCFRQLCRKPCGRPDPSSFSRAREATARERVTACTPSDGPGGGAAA
How it was run: (§1)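 Membranes of CHO cells expressing cloned human receptor (0.4-0.6 pmol/mg), 20-40 µg protein, with 0.5 nM [³⁵S]GTPγS, 10 µM GDP final, 1% DMSO, in 20 mM Hepes pH 7.4, 100 mM NaCl, 10 mM MgCl₂; 1 h room temperature. Agonist curves (seven concentrations, 0.32-32 000 nM) ± one test concentration (µ 3-300, δ 1-50, κ 50-300 nM). Filtration over GF/B, scintillation counting; Ke as mean ± SE, ≥3 experiments.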

[2] = molecular target: Opioid receptors; delta & kappa (Homo sapiens) (UniProt P41145+P41143); assay: Selectivity for human cloned delta opioid receptor over kappa opioid receptor; type: protein assay
Chain of Opioid receptors; delta & kappa (Homo sapiens) (P41143 whole entry, looked up): as the sequence (P41143 whole entry) above
Chain of Opioid receptors; delta & kappa (Homo sapiens) (P41145 whole entry, looked up): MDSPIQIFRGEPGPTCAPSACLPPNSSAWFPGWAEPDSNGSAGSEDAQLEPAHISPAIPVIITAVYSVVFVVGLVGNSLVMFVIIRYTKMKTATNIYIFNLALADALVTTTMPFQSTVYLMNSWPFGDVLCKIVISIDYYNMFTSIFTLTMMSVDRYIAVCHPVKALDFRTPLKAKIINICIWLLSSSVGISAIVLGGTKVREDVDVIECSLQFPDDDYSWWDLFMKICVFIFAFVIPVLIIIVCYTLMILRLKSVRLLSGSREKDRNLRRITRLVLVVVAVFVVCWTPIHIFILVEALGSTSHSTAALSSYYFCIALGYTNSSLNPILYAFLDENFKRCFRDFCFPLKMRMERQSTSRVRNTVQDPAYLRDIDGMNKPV
How it was run: (§2)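 Ratios of Ke values from [³⁵S]GTPγS antagonism assays at cloned human µ, δ and κ receptors in CHO membranes, each run with 10 µM GDP final against DAMGO, DPDPE or U69593 agonist curves.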

[3] = molecular target: Kappa-type opioid receptor (Homo sapiens) (UniProt P41145); assay: Antagonist activity at human cloned kappa opioid receptor expressed in CHO cells assessed as inhibition of U69593-stimulated [35S]GTPgammaS binding in presence of 10 uM GDP; type: functional, cell-based; how it was run: as §1
Chain of Kappa-type opioid receptor (Homo sapiens) (P41145 whole entry): as the sequence (P41145 whole entry, looked up) above

[4] = molecular target: Mu-type opioid receptor (Homo sapiens) (UniProt P35372); assay: Intrinsic activity at mu opioid receptor in presence of 1 uM GDP; type: functional
Chain of Mu-type opioid receptor (Homo sapiens) (P35372 whole entry): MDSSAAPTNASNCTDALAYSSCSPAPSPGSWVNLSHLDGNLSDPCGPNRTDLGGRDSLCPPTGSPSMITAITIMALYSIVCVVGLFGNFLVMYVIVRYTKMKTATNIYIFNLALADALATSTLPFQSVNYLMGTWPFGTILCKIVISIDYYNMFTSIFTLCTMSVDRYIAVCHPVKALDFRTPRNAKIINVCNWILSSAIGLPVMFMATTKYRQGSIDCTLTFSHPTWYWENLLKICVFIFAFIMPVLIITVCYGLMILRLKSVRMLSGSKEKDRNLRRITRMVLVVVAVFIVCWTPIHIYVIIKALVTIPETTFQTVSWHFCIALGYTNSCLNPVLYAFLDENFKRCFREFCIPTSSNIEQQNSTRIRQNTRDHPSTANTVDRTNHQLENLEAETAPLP

[5] = molecular target: Opioid receptors; mu & delta (Homo sapiens) (UniProt P41143+P35372); assay: Selectivity for human cloned delta opioid receptor over mu opioid receptor; type: protein assay; how it was run: as §2
Chain of Opioid receptors; mu & delta (Homo sapiens) (P35372 whole entry, looked up): as the sequence (P35372 whole entry) above
Chain of Opioid receptors; mu & delta (Homo sapiens) (P41143 whole entry, looked up): as the sequence (P41143 whole entry) above

[6] = molecular target: Kappa-type opioid receptor (Homo sapiens) (UniProt P41145); assay: Intrinsic activity at kappa opioid receptor in presence of 1 uM GDP; type: functional
[7] = molecular target: T1, Delta-type opioid receptor; assay: Inverse agonist activity at human cloned delta opioid receptor expressed in CHO cells assessed as […] [35S]GTP-gamma-S binding in presence of 1 uM GDP relative to control; type: functional, cell-based; design: scale not given: the % may be the effect or the level left
[8] = molecular target: T1, Delta-type opioid receptor; assay: Agonist activity at delta opioid receptor at 31.6 uM; type: functional
[9] = molecular target: Mu-type opioid receptor (Homo sapiens) (UniProt P35372); assay: Antagonist activity at human cloned mu opioid receptor expressed in CHO cells assessed as inhibition of DAMGO-stimulated [35S]GTP-gamma-S binding in presence of 10 uM GDP; type: functional, cell-based; how it was run: as §1
[10] = molecular target: T1, Delta-type opioid receptor; assay: Inverse agonist activity at human cloned delta opioid receptor expressed in CHO cells assessed as […] [35S]GTP-gamma-S binding in presence of 1 uM GDP; type: functional, cell-based

Cc1ccccc1/C=C/CN1C[C@H](C)[C@@]2(c3cccc(O)c3)C[C@H](NC(=O)C3(c4ccccc4)CCCC3)C[C@@H]1C2
Ke [1]: 0.33 nM | Ratio Ke [2]: 22 | Ke [3]: 5.6 nM | Activity [4]: inactive | Ratio Ke [5]: 7.6 | Activity [6]: inactive | Activity [7]: 70% | Activity [8]: inactive | Ke [9]: 2.51 nM | IC50 [10]: 0.5 nM

CC1CN(CCCc2ccccc2)[C@@H]2C[C@@H](NC(=O)C3(c4ccccc4)CCCC3)C[C@@]1(c1cccc(O)c1)C2 (single isomer, unassigned; (+))
Ke [1]: 0.15 nM | Ratio Ke [2]: 119 | Ke [3]: 17.9 nM | Activity [4]: inactive | Ratio Ke [5]: 58 | Activity [6]: inactive | Activity [7]: 70% | Activity [8]: inactive | Ke [9]: 8.7 nM | IC50 [10]: 1.8 nM

C[C@H]1CN(CCCc2ccccc2)[C@@H]2C[C@@H](NC(=O)C3(c4ccccc4)CCC3)C[C@@]1(c1cccc(O)c1)C2
Ke [1]: 0.17 nM | Ratio Ke [2]: 94 | Ke [3]: 16 nM | Activity [4]: inactive | Ratio Ke [5]: 62 | Activity [6]: inactive | Activity [7]: 65% | Activity [8]: inactive | Ke [9]: 10.6 nM | IC50 [10]: 0.42 nM

Cc1ccccc1/C=C/CN1C[C@H](C)[C@@]2(c3cccc(O)c3)C[C@H](NC(=O)C(C)(C)c3ccccc3)C[C@@H]1C2
Ke [1]: 0.47 nM | Ratio Ke [2]: 14 | Ke [3]: 6.7 nM | Activity [4]: inactive | Ratio Ke [5]: 2.2 | Activity [6]: inactive | Activity [7]: 70% | Activity [8]: inactive | Ke [9]: 1.02 nM | IC50 [10]: 0.12 nM

CCC(CC)(C(=O)N[C@@H]1C[C@@H]2C[C@](c3cccc(O)c3)(C1)[C@@H](C)CN2CCCc1ccccc1)c1ccccc1
Ke [1]: 0.2 nM | Ratio Ke [2]: 74 | Ke [3]: 14.6 nM | Activity [4]: inactive | Ratio Ke [5]: 59 | Activity [6]: inactive | Activity [7]: 61% | Activity [8]: inactive | Ke [9]: 11.7 nM | IC50 [10]: 1.8 nM

C[C@H]1CN(CCCc2ccccc2)[C@@H]2C[C@@H](NC(=O)C3(c4ccccc4)CCCCC3)C[C@@]1(c1cccc(O)c1)C2
Ke [1]: 0.34 nM | Ratio Ke [2]: 30 | Ke [3]: 10.2 nM | Activity [4]: inactive | Ratio Ke [5]: 67 | Activity [6]: inactive | Activity [7]: 65% | Activity [8]: inactive | Ke [9]: 22.8 nM | IC50 [10]: 0.68 nM

C[C@H]1CN(CCCc2ccccc2)[C@@H]2C[C@@H](NC(=O)C3(c4ccc(F)cc4)CCCC3)C[C@@]1(c1cccc(O)c1)C2
Ke [1]: 0.26 nM | Ratio Ke [2]: 17 | Ke [3]: 4.5 nM | Activity [4]: inactive | Ratio Ke [5]: 35 | Activity [6]: inactive | Activity [7]: 72% | Activity [8]: inactive | Ke [9]: 9.1 nM | IC50 [10]: 0.45 nM

C[C@H]1CN(CCCc2ccccc2)[C@@H]2C[C@@H](NC(=O)C3(c4ccccc4)CCCCCC3)C[C@@]1(c1cccc(O)c1)C2
Ke [1]: 0.26 nM | Ratio Ke [2]: 67 | Ke [3]: 17.5 nM | Activity [4]: inactive | Ratio Ke [5]: 93 | Activity [6]: inactive | Activity [7]: 70% | Activity [8]: inactive | Ke [9]: 24.4 nM | IC50 [10]: 0.39 nM

COc1ccc(C2(C(=O)N[C@@H]3C[C@@H]4C[C@](c5cccc(O)c5)(C3)[C@@H](C)CN4CCCc3ccccc3)CCCC2)cc1
Ke [1]: 0.67 nM | Ratio Ke [2]: 3.6 | Ke [3]: 2.43 nM | Activity [4]: inactive | Ratio Ke [5]: 18 | Activity [6]: inactive | Activity [7]: 72% | Activity [8]: inactive | Ke [9]: 12 nM | IC50 [10]: 0.48 nM

C[C@H]1CN(CCCc2ccccc2)[C@@H]2C[C@@H](NC(=O)C3(c4cccc5ccccc45)CCCC3)C[C@@]1(c1cccc(O)c1)C2
Ke [1]: 1.42 nM | Ratio Ke [2]: 31 | Ke [3]: 43.6 nM | Activity [4]: inactive | Ratio Ke [5]: 19 | Activity [6]: inactive | Activity [7]: 46% | Activity [8]: inactive | Ke [9]: 27.2 nM | IC50 [10]: 16 nM

C[C@H]1CN(C/C=C/c2ccccc2)[C@@H]2C[C@@H](NC(=O)C(C)(C)c3ccccc3)C[C@@]1(c1cccc(O)c1)C2
Ke [1]: 0.81 nM | Ratio Ke [2]: 20 | Ke [3]: 15.8 nM | Activity [4]: inactive | Ratio Ke [5]: 2.4 | Activity [6]: inactive | Activity [7]: 78% | Activity [8]: inactive | Ke [9]: 1.9 nM | IC50 [10]: 0.72 nM

C=CCN(CC=C)[C@@H](Cc1ccc(O)cc1)C(=O)NC(C)(C)C(=O)NC(C)(C)C(=O)N[C@@H](Cc1ccccc1)C(=O)N[C@@H](CC(C)C)C(=O)O ({Tyr(Nα,Nα-allyl2)}-[Aib][Aib]FL-OH)
Ratio Ke [2]: 43 | Activity [4]: inactive | Ratio Ke [5]: 5.3 | Activity [6]: inactive | Activity [7]: 75% | Activity [8]: inactive | IC50 [10]: 83 nM

C[C@H]1CN(CCCc2ccccc2)[C@@H]2C[C@@H](NC(=O)C3(c4ccsc4)CCCC3)C[C@@]1(c1cccc(O)c1)C2
Ke [1]: 0.24 nM | Ratio Ke [2]: 33 | Ke [3]: 7.77 nM | Activity [4]: inactive | Ratio Ke [5]: 8.8 | Activity [6]: inactive | Activity [7]: 86% | Activity [8]: inactive | Ke [9]: 2.07 nM | IC50 [10]: 0.45 nM

Oc1ccc2c3c1O[C@H]1c4[nH]c5ccccc5c4C[C@@]4(O)[C@@H](C2)N(CC2CC2)CC[C@]314
Ratio Ke [2]: 77 | Activity [4]: inactive | Ratio Ke [5]: 157 | Activity [6]: inactive | Activity [8]: inactive

C[C@H]1CN(C)[C@@H]2C[C@@H](NC(=O)C3(c4ccccc4)CCCC3)C[C@@]1(c1cccc(O)c1)C2
Ke [1]: 76.8 nM | Ratio Ke [2]: 0.8 | Ke [3]: 61 nM | Activity [4]: inactive | Ratio Ke [5]: 0.6 | Activity [6]: inactive | Activity [7]: 79% | Activity [8]: inactive | Ke [9]: 43.2 nM | IC50 [10]: 95 nM

C[C@H]1CN(CCOc2ccccc2)[C@@H]2C[C@@H](NC(=O)C(C)(C)c3ccccc3)C[C@@]1(c1cccc(O)c1)C2
Ke [1]: 0.87 nM | Ratio Ke [2]: 111 | Ke [3]: 96.3 nM | Activity [4]: inactive | Ratio Ke [5]: 13 | Activity [6]: inactive | Activity [7]: 83% | Activity [8]: inactive | Ke [9]: 11.4 nM | IC50 [10]: 1.4 nM

C[C@@H](C(=O)N[C@@H]1C[C@@H]2C[C@](c3cccc(O)c3)(C1)[C@@H](C)CN2CCCc1ccccc1)c1ccccc1
Ke [1]: 0.14 nM | Ratio Ke [2]: 58 | Ke [3]: 8.1 nM | Activity [4]: inactive | Ratio Ke [5]: 69 | Activity [6]: inactive | Activity [7]: 78% | Activity [8]: inactive | Ke [9]: 9.6 nM | IC50 [10]: 0.15 nM

C[C@H]1CN(CCCc2ccccc2)[C@@H]2C[C@@H](NC(=O)C(C)(C)c3ccccc3)C[C@@]1(c1cccc(O)c1)C2
Ke [1]: 0.1 nM | Ratio Ke [2]: 132 | Ke [3]: 13.2 nM | Activity [4]: inactive | Ratio Ke [5]: 103 | Activity [6]: inactive | Activity [7]: 64% | Activity [8]: inactive | Ke [9]: 10.3 nM | IC50 [10]: 0.4 nM

C[C@H]1CN(CCCc2ccccc2)[C@@H]2C[C@@H](NC(=O)C3(c4cccs4)CCCC3)C[C@@]1(c1cccc(O)c1)C2
Ke [1]: 0.31 nM | Ratio Ke [2]: 77 | Ke [3]: 24 nM | Activity [4]: inactive | Ratio Ke [5]: 7.1 | Activity [6]: inactive | Activity [7]: 54% | Activity [8]: inactive | Ke [9]: 2.19 nM | IC50 [10]: 0.8 nM

C[C@H]1CN(CCCc2ccccc2)[C@@H]2C[C@@H](NC(=O)C3(c4ccc5ccccc5c4)CCCC3)C[C@@]1(c1cccc(O)c1)C2
Ke [1]: 0.75 nM | Ratio Ke [2]: 75 | Ke [3]: 56.1 nM | Activity [4]: inactive | Ratio Ke [5]: 47 | Activity [6]: inactive | Activity [7]: 69% | Activity [8]: inactive | Ke [9]: 35 nM | IC50 [10]: 7.7 nM
